Assay results reported in the EternaBench riboswitch data.

Tested on: MS2 coat protein
Assay: apparent Kd, MS2 coat protein; higher = weaker binding; RNA-MaP array; tryptophan 2.4 mM where present
Summary of the method: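 Binding was read on Illumina sequencing-chip clusters where stalled E. coli RNA polymerase had transcribed each design. A titration of SNAP-549-labelled MS2 coat protein began at 0.7 or 1.5 nM and doubled to 3 µM, once without ligand and once with constant ligand, in 100 mM Tris-HCl pH 7.5, 80 mM KCl, 4 mM MgCl2, BSA, DTT, yeast tRNA and Tween-20. The apparent Kd is the median of filtered per-cluster binding-curve fits, based on green signal normalised to red-channel RNA signal and control-cluster median Fmax.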

[1] = designed as: ON switch for tryptophan, no ligand
[2] = ligand present: tryptophan, designed as: ON switch for tryptophan
[3] = designed as: OFF switch for tryptophan, no ligand
[4] = ligand present: tryptophan, designed as: OFF switch for tryptophan

| Sequence | apparent Kd [1] [nM] | apparent Kd [2] [nM] | apparent Kd [3] [nM] | apparent Kd [4] [nM] |
| --- | --- | --- | --- | --- |
| CCAUGCAGGUCGGCCGCCACUACACACAUGAGGAUCACCCAUGUAGUUACUGGGUGAAGUGGCAGUAGGACCGGGACCUGCACAU | 311 | 729 |  |  |
| GGCUAGGUCUCGGCCGCCACUGCUACAUGAGGAUCACCCAUGUACCUGGGCGGUCGCUCCCUCGGCAGGACCGGGAGACAUUCGU |  |  | 9.97 | 23 |
| GAGAGAGGAGUGCGGCGUGUUCCGCUCCGUCGAGGACCGGUACGGCCGCCACUCGACAUGAGGAUCACCCAUGUCCUCUCUCGCG |  |  | 31.3 | 13.8 |
| UGGGUACCGACGGCCGCCACUGAAUAUAGACAUGAGGAUCACCCAUGUAGAGAUCCUAGAAUAAACAGGACCGGGUCUGGUGCUA |  |  | 220 | 362 |
| CAAUAAGUACCGGUCCUCAGAUCCUCAUGACGAGGACCGGUACGGCCGCCACUCGAAACAUGAGGAUCACCCAUGUAAUAAUAAU |  |  | 23 | 28.4 |
| GGAUAGGACACGGCCGCCACUACCUAGGAUACUAGAAACAUUUCCUCACAUGAGGAUCACCCAUGUAGGACCGGGUGUCCUAUCG |  |  | 273 | 115 |
| CGUAGUAUCAGACAUGAGGAUCACCCAUGUCGAGGACCGGUACGGCCGCCACUCGGCAGUUUGCGUCCUCAGGUACUCCAGGUAA |  |  | 15.9 | 18.8 |
| UAAUAAGUACCGGUCCUCAGAUCCUCAUGUCGAGGACCGGUACGGCCGCCACUCGAAACAUGAGGAUCACCCAUGUAAUAAUAAU |  |  | 39.5 | 31.5 |
| GGACUCGUCACGGCCGCCACUGCGGUGGUGUGACAUGAGGAUCACCCAUGUUGUCAUGCGGCCCUUAGGACCGGGUGUCGCUUCC |  |  | 169 | 198 |
| UUCUACGGCGAUCUGGGUUUACCAGAUCGACGAGGACCGGUACGGCCGCCACUCGUGUUUCUUUAACAUGAGGAUCACCCAUGUA | 48 | 22.4 |  |  |
| AAUUCAAUUUUCUUGAUGUAUUAUAUAUUUCGAGGACCGGUACGGCCGCCACUCGUUAAUUACAUGAGGAUCACCCAUGUUAGCU |  |  | 16.8 | 14 |
| AAUAAUAGGUGAUCUUGAGUCGUACCGUAACGAGGACCGGUACGGCCGCCACUCGAACAUGAGGAUCACCCAUGUAUGUAUGAUA | 90 | 117 |  |  |
| AAACUUCGCAUAGGAAAACUAUGUGAAGAUCGAGGACCGGUACGGCCGCCACUCGUCCUCAACAUGAGGAUCACCCAUGUAAUAA |  |  | 21.1 | 30 |
| GGCCAUGGAAACAUGGCGGCGGCAUAAGCGCGAGGACCGGUACGGCCGCCACUCGGGCGACAUGAGGAUCACCCAUGUUCCUCAU |  |  | 317 | 541 |
| GGGUGGUAGGCGGCCGCCACUGAUUUUCAUUCCUAGAUGACAUGAGGAUCACCCAUGUUUAUGGGCAGGACCGGGCCUGCUGUGG | 62.7 | 55.7 |  |  |
| AAUACAGUGUCGGCCGCCACUGAAACAUGACAUGAGACAUGAGGAUCACCCAUGUACAUAAUAAACAGGACCGGGACCCAUGUAU | 37.9 | 15.5 |  |  |
| AUACAUGAGGAUCACCCAUGUCCUCGUGAUCGAGGACCGGUACGGCCGCCACUCGGUCCUCGCGAGGAGGAGUCAAAGACUCCUA | 178 | 128 |  |  |
| AGACUGUAAAGUCUACCGGUCAACAAUAAUCGAGGACCGGUACGGCCGCCACUCGAUGUGAUAUACACAUGAGGAUCACCCAUGU | 16.2 | 15.5 |  |  |
| ACACAAUACAUGAGGAUCACCCAUGUAAAACGAGGACCGGUACGGCCGCCACUCGAAUACAGGAAACCUCGGAAUAUUAAGUGAA |  |  | 51.8 | 38 |
| GCUGCAGCUACGGCCGCCACUGUUACGUGAGACAUGAGGAUCACCCAUGUUGAUGUUUUACAGAAUAGGACCGGGUAGUUGUAGU |  |  | 9.07 | 10.2 |
| AUAAAUAAUAAAUAAGAUAAAAUGGGUGAACGAGGACCGGUACGGCCGCCACUCGGACAUGAGGAUCACCCAUGUCCAUGUGAAA |  |  | 20.2 | 27.6 |
| UAUAUAUACUCGGCCGCCACUGAGAGAGUCAUGUAAACAUGAGGAUCACCCAUGUAAUAUAUAUACAGGACCGGGAGUAUAUGAA |  |  | 15.3 | 13.6 |
| AGUUUAGACACGGCCGCCACUCGUGACAGAUUUCGCAGUGGUCUACAUGAGGAUCACCCAUGUCUGAGGACCGGGUGUUGAGUUU |  |  | 144 | 433 |
| AUGGUAAGAACAUGAGGAUCACCCAUGUGACGAGGACCGGUACGGCCGCCACUCGUACCUUAGUCGUCGAACAGAGGAUUCAUGU | 89.2 | 66 |  |  |
| CGAUAUAAGACGGCCGCCACUAUUAAGUAACAAAAUAAACAUGAGGAUCACCCAUGUACAUGGGAUAGGACCGGGUCCAAUAACG | 163 | 76.9 |  |  |
